{"source": "ChEMBL document CHEMBL4033644", "about": "“Aromatase inhibitors and apoptotic inducers: Design, synthesis, anticancer activity and molecular modeling studies of novel phenothiazine derivatives carrying sulfonamide moiety as hybrid molecules” (Eur J Med Chem, 2017)", "key": {"T47D [1]": {"system": "T47D", "assay": "Antiproliferative activity against human T47D cells after 48 hrs by SRB assay", "format": "functional, cell-based", "in_short": "(§1)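 Cells grown in RPMI-1640 with 5% heat-inactivated FCS, 1 mmol L-1 L-glutamine and 50 µg/mL gentamicin at 37 °C, 5% CO2. Seeded at 1000–2000 cells/well, 24 h later exposed 48 h to 5, 12, 25 and 50 µmol L-1. Fixed with 10% TCA 1 h at 4 °C, stained with 0.4% SRB, dye dissolved in Tris-HCl, OD 564 nm. IC50 from Boltzmann sigmoidal nonlinear regression.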"}, "Aromatase": {"target": "T1, Aromatase (Homo sapiens, UniProt P11511)", "T1 sequence (P11511 whole entry)": "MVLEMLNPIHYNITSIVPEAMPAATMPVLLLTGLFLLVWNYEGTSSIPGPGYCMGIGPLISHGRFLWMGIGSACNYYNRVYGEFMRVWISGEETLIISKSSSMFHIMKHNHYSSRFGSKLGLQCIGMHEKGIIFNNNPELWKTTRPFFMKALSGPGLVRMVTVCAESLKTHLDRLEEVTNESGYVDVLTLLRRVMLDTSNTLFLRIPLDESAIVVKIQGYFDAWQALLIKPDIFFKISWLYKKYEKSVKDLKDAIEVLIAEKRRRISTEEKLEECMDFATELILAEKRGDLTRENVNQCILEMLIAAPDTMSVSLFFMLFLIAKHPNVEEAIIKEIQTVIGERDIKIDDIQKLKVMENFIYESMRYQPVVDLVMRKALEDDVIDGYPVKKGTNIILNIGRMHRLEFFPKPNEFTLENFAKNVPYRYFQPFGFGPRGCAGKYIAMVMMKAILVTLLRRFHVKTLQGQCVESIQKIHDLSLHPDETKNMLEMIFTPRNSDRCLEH", "assay": "Inhibition of aromatase activity in human T47D cells after 24 hrs", "format": "cell-based", "conditions": "for inhibition (INH): human, 24 h", "in_short": "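T47D cells in DMEM with 10% FBS, 10 µg/ml insulin and 1% penicillin-streptomycin. Plated at 1.2–1.8 × 10,000 cells/well. Treated 24 h with serial dilutions, then cellular aromatase activity measured and IC50 determined.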"}, "T47D [2]": {"system": "T47D", "assay": "Induction of apoptosis in human T47D cells assessed as increase in caspase-9 level by ELISA relative to control", "format": "functional", "in_short": "(§2)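 Caspase-8 and caspase-9 in T47D cells quantified with separate human ELISA kits, reported as ng/mL against untreated control cells.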"}, "T47D [3]": {"system": "T47D", "assay": "Cell cycle arrest in human T47D cells assessed as accumulation at G1 phase at 8.1 uM by flow cytometry (reference value: 64.92%)", "format": "functional", "in_short": "(§3)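 Cell cycle distribution by flow cytometry in T47D cells, treated cells versus untreated control, at 8.1 µM; percentage of cells in G1, S and G2/M phases recorded.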"}, "T47D [4]": {"system": "T47D", "assay": "Cell cycle arrest in human T47D cells assessed as accumulation at S phase at 8.1 uM by flow cytometry (reference value: 17.14%)", "format": "functional", "in_short": "as §3"}, "T47D [5]": {"system": "T47D", "assay": "Cell cycle arrest in human T47D cells assessed as accumulation at G2/M phase at 8.1 uM by flow cytometry (reference value: 15.81%)", "format": "functional", "in_short": "as §3"}, "T47D [6]": {"system": "T47D", "assay": "Induction of apoptosis in human T47D cells assessed as decrease in Bcl-XL expression level at IC50 by qRT-PCR analysis relative to control", "format": "functional, cell-based"}, "T47D [7]": {"system": "T47D", "assay": "Induction of apoptosis in human T47D cells assessed as increase in Bax/Bcl2 ratio at IC50 by qRT-PCR analysis relative to control", "format": "functional"}, "T47D [8]": {"system": "T47D", "assay": "Induction of apoptosis in human T47D cells (reference value: 2.13%)", "format": "functional"}, "T47D [9]": {"system": "T47D", "assay": "Induction of apoptosis in human T47D cells assessed as increase in BAX expression level at IC50 by qRT-PCR analysis relative to control", "format": "functional"}, "T47D [10]": {"system": "T47D", "assay": "Induction of apoptosis in human T47D cells assessed as increase in caspase-8 level by ELISA relative to control", "format": "functional", "in_short": "as §2"}, "[11]": {"assay": "Cytotoxicity against human 184A1 cells after 48 hrs by SRB assay", "format": "cell-based", "conditions": "184A1, 48 h", "in_short": "as §1"}, "T47D [12]": {"system": "T47D", "assay": "Cell cycle arrest in human T47D cells by flow cytometry", "format": "functional, cell-based", "in_short": "as §3"}}}
{"smiles": "O=C(/C=C\\Nc1ccc(S(=O)(=O)Nc2ccc3cn[nH]c3c2)cc1)c1ccc2c(c1)Nc1ccccc1S2", "values": [{"measurement": "IC50", "setting": "T47D [1]", "value": 91.1, "unit": "µM"}]}
{"smiles": "Cc1cc(NS(=O)(=O)c2ccc(N/C=C\\C(=O)c3ccc4c(c3)Nc3ccccc3S4)cc2)on1", "values": [{"measurement": "IC50", "setting": "T47D [1]", "value": 78.4, "unit": "µM"}]}
{"smiles": "O=C(/C=C\\Nc1ccc(S(=O)(=O)Nc2ncccn2)cc1)c1ccc2c(c1)Nc1ccccc1S2", "values": [{"measurement": "IC50", "setting": "T47D [1]", "value": 61.3, "unit": "µM"}, {"measurement": "inhibition (INH)", "setting": "Aromatase", "value": 30.82, "unit": "%"}]}
{"smiles": "Cc1cc(C)nc(NS(=O)(=O)c2ccc(N/C=C\\C(=O)c3ccc4c(c3)Nc3ccccc3S4)cc2)n1", "values": [{"measurement": "IC50", "setting": "T47D [1]", "value": 50.7, "unit": "µM"}, {"measurement": "inhibition (INH)", "setting": "Aromatase", "value": 43.62, "unit": "%"}]}
{"smiles": "Cc1nnc(NS(=O)(=O)c2ccc(N/C=C\\C(=O)c3ccc4c(c3)Nc3ccccc3S4)cc2)s1", "values": [{"measurement": "IC50", "setting": "T47D [1]", "value": 71.4, "unit": "µM"}]}
{"smiles": "COc1cnc(NS(=O)(=O)c2ccc(N/C=C\\C(=O)c3ccc4c(c3)Nc3ccccc3S4)cc2)nc1", "values": [{"measurement": "IC50", "setting": "T47D [1]", "value": 83.2, "unit": "µM"}]}
{"smiles": "O=C(/C=C\\Nc1ccc(S(=O)(=O)Nc2nccs2)cc1)c1ccc2c(c1)Nc1ccccc1S2", "values": [{"measurement": "fold change (FC)", "setting": "T47D [2]", "value": 8.9}, {"measurement": "Activity", "setting": "T47D [3]", "value": 7.4, "unit": "%"}, {"measurement": "Activity", "setting": "T47D [4]", "value": 13.1, "unit": "%"}, {"measurement": "Activity", "setting": "T47D [5]", "value": 56.3, "unit": "%"}, {"measurement": "Activity", "setting": "T47D [6]", "value": "Below limit of detection"}, {"measurement": "Ratio", "setting": "T47D [7]", "value": "1e+08"}, {"measurement": "Activity", "setting": "T47D [8]", "value": 23.2, "unit": "%"}, {"measurement": "fold change (FC)", "setting": "T47D [9]", "value": 55000}, {"measurement": "fold change (FC)", "setting": "T47D [10]", "value": 34}, {"measurement": "IC50", "setting": "T47D [1]", "value": 8.1, "unit": "µM"}, {"measurement": "IC50", "setting": "Aromatase", "value": 5.67, "unit": "µM"}, {"measurement": "inhibition (INH)", "setting": "Aromatase", "value": 68.32, "unit": "%"}, {"measurement": "IC50", "setting": "[11]", "value": 391, "unit": "µM"}, {"measurement": "Activity", "setting": "T47D [12]", "value": "Dose-dependent effect"}]}
{"smiles": "Cc1noc(NS(=O)(=O)c2ccc(N/C=C\\C(=O)c3ccc4c(c3)Nc3ccccc3S4)cc2)c1C", "values": [{"measurement": "IC50", "setting": "T47D [1]", "value": 79.5, "unit": "µM"}]}
{"smiles": "CC(=O)NS(=O)(=O)c1ccc(N/C=C\\C(=O)c2ccc3c(c2)Nc2ccccc2S3)cc1", "values": [{"measurement": "IC50", "setting": "T47D [1]", "value": 71.8, "unit": "µM"}, {"measurement": "inhibition (INH)", "setting": "Aromatase", "value": 40.52, "unit": "%"}]}
{"smiles": "O=C(/C=C\\Nc1ccc(S(=O)(=O)c2ccc(N/C=C\\C(=O)c3ccc4c(c3)Nc3ccccc3S4)cc2)cc1)c1ccc2c(c1)Nc1ccccc1S2", "values": [{"measurement": "IC50", "setting": "T47D [1]", "value": 46.4, "unit": "µM"}]}
{"smiles": "COc1cc(NS(=O)(=O)c2ccc(N/C=C\\C(=O)c3ccc4c(c3)Nc3ccccc3S4)cc2)nc(OC)n1", "values": [{"measurement": "IC50", "setting": "T47D [1]", "value": 58.1, "unit": "µM"}, {"measurement": "inhibition (INH)", "setting": "Aromatase", "value": 44.94, "unit": "%"}]}
{"smiles": "N=C(N)NS(=O)(=O)c1ccc(N/C=C\\C(=O)c2ccc3c(c2)Nc2ccccc2S3)cc1", "values": [{"measurement": "IC50", "setting": "T47D [1]", "value": 23.7, "unit": "µM"}, {"measurement": "IC50", "setting": "Aromatase", "value": 9.67, "unit": "µM"}, {"measurement": "inhibition (INH)", "setting": "Aromatase", "value": 72.22, "unit": "%"}]}
{"smiles": "NS(=O)(=O)c1ccc(N/C=C\\C(=O)c2ccc3c(c2)Nc2ccccc2S3)cc1", "values": [{"measurement": "IC50", "setting": "T47D [1]", "value": 67.6, "unit": "µM"}, {"measurement": "inhibition (INH)", "setting": "Aromatase", "value": 28.9, "unit": "%"}]}
{"smiles": "Nc1ccc(S(=O)(=O)c2ccc(N/C=C\\C(=O)c3ccc4c(c3)Nc3ccccc3S4)cc2)cc1", "values": [{"measurement": "IC50", "setting": "T47D [1]", "value": 54.9, "unit": "µM"}, {"measurement": "inhibition (INH)", "setting": "Aromatase", "value": 31.92, "unit": "%"}]}
{"smiles": "Cc1cc(NS(=O)(=O)c2ccc(N/C=C\\C(=O)c3ccc4c(c3)Nc3ccccc3S4)cc2)nc(C)n1", "values": [{"measurement": "IC50", "setting": "T47D [1]", "value": 56.5, "unit": "µM"}, {"measurement": "inhibition (INH)", "setting": "Aromatase", "value": 35.88, "unit": "%"}]}
{"smiles": "COc1ncnc(NS(=O)(=O)c2ccc(N/C=C\\C(=O)c3ccc4c(c3)Nc3ccccc3S4)cc2)c1OC", "values": [{"measurement": "IC50", "setting": "T47D [1]", "value": 82.2, "unit": "µM"}]}
{"smiles": "O=C(/C=C\\Nc1ccc(S(=O)(=O)Nc2ccccn2)cc1)c1ccc2c(c1)Nc1ccccc1S2", "values": [{"measurement": "IC50", "setting": "T47D [1]", "value": 8.8, "unit": "µM"}, {"measurement": "IC50", "setting": "Aromatase", "value": 6.7, "unit": "µM"}, {"measurement": "inhibition (INH)", "setting": "Aromatase", "value": 68.86, "unit": "%"}]}
{"smiles": "Cc1ccnc(NS(=O)(=O)c2ccc(N/C=C\\C(=O)c3ccc4c(c3)Nc3ccccc3S4)cc2)n1", "values": [{"measurement": "IC50", "setting": "T47D [1]", "value": 73.6, "unit": "µM"}]}
{"smiles": "O=C(/C=C\\Nc1ccc(S(=O)(=O)Nc2cnc3ccccc3n2)cc1)c1ccc2c(c1)Nc1ccccc1S2", "values": [{"measurement": "IC50", "setting": "T47D [1]", "value": 21.4, "unit": "µM"}, {"measurement": "IC50", "setting": "Aromatase", "value": 8.9, "unit": "µM"}, {"measurement": "inhibition (INH)", "setting": "Aromatase", "value": 65.1, "unit": "%"}]}
{"smiles": "O=C(/C=C\\Nc1ccc(S(=O)(=O)Nc2ccnn2-c2ccccc2)cc1)c1ccc2c(c1)Nc1ccccc1S2", "values": [{"measurement": "IC50", "setting": "T47D [1]", "value": 68.1, "unit": "µM"}]}
{"smiles": "CN(C)/C=C\\C(=O)c1ccc2c(c1)Nc1ccccc1S2", "values": [{"measurement": "IC50", "setting": "T47D [1]", "value": 136, "unit": "µM"}]}
{"smiles": "COc1cccc2c1C(=O)c1c(O)c3c(c(O)c1C2=O)C[C@@](O)(C(=O)CO)C[C@@H]3O[C@H]1C[C@H](N)[C@H](O)[C@H](C)O1", "note": "[DOXORUBICIN]", "values": [{"measurement": "IC50", "setting": "T47D [1]", "value": 9.8, "unit": "µM"}]}
